# Hits are enriched below; roughly 1.5% of the tested compounds scored in any of these assays.
# APJ antag = antagonists of human apelin receptor APJ, primary screen, CHO-K1 cells, beta-arrestin complementation, luminescence. P35414. inhibition, % at 20 µM. 330,000 tested, 0.32% active. AID 2521, 2010;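 active = inhibition above about 40% at 20 µM, limit read from the data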;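 also: cells challenged with 10 nM apelin-13 agonist together with compound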
# EBI2 block = EBI2 receptor antagonists, beta-arrestin recruitment, primary screen, cell-based, luminescence, 7a,25-OHC stimulation, uHTS; G-protein coupled receptor 183 (Homo sapiens), P32249; inhibition, % at 5 µM; 360,000 tested, 0.81% active; 7a,25-OHC stimulated; in the data active = inhibition above about 38%;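 also: enzyme fragment complementation signal reports receptor beta-arrestin coupling in cells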
# CXCR6 inh = CXCR6 receptor inhibitors, primary screen, cell-based, beta-arrestin, luminescence, CHO-K1 PathHunter, 1536-well. AID 602244, 2012. inhibition, % at 20 µM. 360,000 tested, 0.36% active; in the data active = inhibition above about 34%, passing the limit was not always enough;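 also: antagonist mode with CXCL16 agonist at 10 nM final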
# Target sequence (O00574 whole entry, looked up): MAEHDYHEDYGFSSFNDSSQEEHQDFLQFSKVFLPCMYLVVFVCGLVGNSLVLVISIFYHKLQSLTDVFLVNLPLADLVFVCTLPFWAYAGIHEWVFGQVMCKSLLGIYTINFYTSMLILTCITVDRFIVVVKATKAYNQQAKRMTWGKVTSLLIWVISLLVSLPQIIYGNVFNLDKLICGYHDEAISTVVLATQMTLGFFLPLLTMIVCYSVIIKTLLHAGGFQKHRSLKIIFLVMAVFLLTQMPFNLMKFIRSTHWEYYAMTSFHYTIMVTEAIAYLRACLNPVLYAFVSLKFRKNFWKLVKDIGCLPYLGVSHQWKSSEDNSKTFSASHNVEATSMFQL
# CCR6 antagonist = CCR6 receptor antagonists, primary screen, cell-based, CHO-K1, luminescence, beta-arrestin, uHTS | C-C chemokine receptor type 6 (Homo sapiens), P51684 | CHO-K1 CCR6 PathHunter beta-arrestin, CCL20-stimulated | inhibition, % at 20 µM | 340,000 tested, 0.49% active | AID 493098, 2011;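 active = compounds whose inhibition of the agonist-driven luminescence signal at 20 µM reaches about 50%, limit read from the data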;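 also: cells stimulated with CCL20 at 14 nM final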
# APJ ag = agonists of human apelin receptor APJ, primary screen, CHO-K1 cells, PathHunter beta-arrestin, luminescence | 0% DMSO wells, 100% apelin | activation, % at 20 µM | 330,000 tested, 0.11% active;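 active = activation more than six SD over the plate average, tested at 20 µM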
#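 Incubation: overnight seeding, 90 min compound at 25 °C, 1 h detection; test system: PathHunter CHO-K1 APJ (AGTRL-1) beta-arrestin reporter cells; amount: 1000 cells/well; doses: one dose, 20 µM compound, 1% DMSO; measured by: beta-gal luminescence; measure: agonist-driven arrestin binding to APJ; benchmarks: negative DMSO alone, positive Apelin-13 at 10 nM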
# CXCR6 antag conf = CXCR6 receptor antagonists, confirmation, cell-based, single concentration, beta-arrestin, luminescence | shares compounds with CXCR6 inh | CHO-K1 CXCR6 PathHunter beta-arrestin | inhibition, % at 20 µM | 700 tested, 65% active | AID 602409, 2012;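 active = mean inhibition over four retests above 40%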;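 also: receptor stimulated with 10 nM CXCL16 agonist; beta-galactosidase fragment complementation upon beta-arrestin recruitment to receptor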
# Hits are given with their value; n = inactive; x = no result shown.
SMILES,APJ antag,EBI2 block,CXCR6 inh,CCR6 antagonist,APJ ag,CXCR6 antag conf
Cc1ccc2c(c1)C1CN(C)CCC1N2C(=S)NC(=O)c1ccc(Br)cc1 (stereo not given),n,n,44,56,n,67
Cc1ccc(NC(=O)c2cc(N3C(=O)C=CC3=O)ccc2N2CCOCC2)cc1,x,n,89.1,x,x,n
CCOC(=O)Cc1c(C)nc2c(-c3cccc(Br)c3)c[nH]n2c1=O,n,n,35.7,n,n,n
O=C(CSc1cccc2cccnc12)N1CCCC1,n,n,51.8,70.3,n,69.4
CCN1C(=O)[C@H]2[C@@H](c3ccc(C(F)(F)F)cc3)N[C@]3(CCCN(Cc4ccco4)C3=O)[C@H]2C1=O,x,n,55,x,x,n
CC(=O)Oc1c(/C=C(\C#N)C(N)=O)[nH]c2ccccc12,x,n,42.5,n,x,n
COc1ccccc1NCC(=O)c1ccc(C)c(C)c1,n,n,52,82,n,n
O=c1ccn(Cc2ccccc2)c(SCc2ccccc2)n1,x,n,n,n,x,x
O=c1[nH]c2ccccc2nc1/C=C/c1ccccc1,n,n,n,n,n,x
COCCN(C(=S)Nc1ccc(C)cc1)C(C)c1ccco1 (stereo not given),n,n,n,n,n,x
CCOc1ccc(/C=C2/SC(=S)N(C(C(=O)O)c3ccccc3)C2=O)cc1OCC (stereo not given),x,n,n,n,x,x
O=C(CCCC(=O)OCC(=O)c1ccc(F)cc1)Nc1cc(C(F)(F)F)ccc1Cl,n,n,n,n,n,x
O=[N+]([O-])c1c(NCCCO)cc(Sc2ccc(Cl)cc2)c2nonc12,x,n,76.6,98.5,x,95.8
CC1(Oc2ccc(-n3ccnc3)cc2)CCN(Cc2cccn2-c2nccs2)C1 (stereo not given),x,n,n,x,x,x
CC1Cc2ccccc2N1C(=S)NC(=O)c1cccc(Br)c1 (stereo not given),n,n,47.5,x,n,65.4
CC(=O)Nc1cccc(-c2ccnc3c2CC(C(=O)Nc2cccc(OC(F)(F)F)c2)O3)c1 (stereo not given),x,n,n,x,x,x
NNC(=O)c1cccc(COc2ccc3c(c2)CCC3)c1,n,n,49,n,n,n
CCC(C)[C@H](NS(=O)(=O)c1ccc(F)cc1Br)C(=O)OC (stereo not given in full),x,n,n,n,x,x
COc1cccc2cc(C(=O)Nc3ccc(F)cc3)c(=Nc3ccc(C(=O)O)cc3)oc12,n,n,49,80,n,n
Cc1cccc(NC(=S)N/N=C/c2ccc([N+](=O)[O-])s2)c1,n,n,56.2,x,n,53.1
COCCCn1c2nc3ccccc3nc2c2c(=O)n(Cc3ccc(Cl)cc3)cnc21,n,n,n,n,n,x
CC(=O)Nc1ccc2c(c1)Cc1cc(N3C(=O)C=CC3=O)ccc1-2,x,n,99,115,x,72
COc1nc(OCCNC(C)=O)nc(N(C)C)n1,n,n,56,n,n,n
CCNC(=S)N/N=C(\C)c1ccc(Cl)s1,n,n,41.1,n,n,n
COc1cccc(-n2nc(C#N)c(Cl)cc2=O)c1,49.5,46.6,49.6,n,n,50.7
SMILES,APJ antag,EBI2 block,CXCR6 inh,CCR6 antagonist,APJ ag,CXCR6 antag conf
CC(C)(C)OC(=O)NCc1ccc(CNC(=O)c2nc[nH]c2C(=O)NCc2ccc(CNC(=O)OC(C)(C)C)cc2)cc1,n,n,n,n,n,x
COc1cc(Br)c(/C=C/c2ccc3cccc(O)c3n2)cc1OC,n,n,n,n,n,x
COC(=O)[C@@]12C[C@@H](CC(=O)NCC3CCCCC3)C(=O)N(Cc3cccc4ccccc34)C1=CCC(C)(C)C2,x,n,x,x,x,x
COc1ccccc1OCC(O)Cn1nc(C)cc1C (stereo not given),n,n,n,n,n,x
O=C(COC(=O)c1ccco1)NCCNC(=O)COC(=O)c1ccco1,n,n,36,n,n,n
COc1cc(C(=O)NCC(c2ccco2)N2CCc3ccccc3C2)cc(OC)c1OC (stereo not given),n,n,44.3,n,n,53.8
O=C1c2cccc3c([N+](=O)[O-])ccc(c23)C(=O)N1Cc1cccnc1,x,n,59.5,x,x,65.3
CCN1CCN(Cc2ccc(NC(=O)c3cc(NC(=O)c4cnnc5ccccc45)cc(OC)c3)cc2C(F)(F)F)CC1,n,n,n,n,n,x
CCc1cccc2c(C(=O)C(F)(F)F)cn(CC(=O)NCC3CCCO3)c12 (stereo not given),n,n,45.6,n,n,n
C=CS(=O)(=O)c1ccc(Oc2ccc(S(=O)(=O)C=C)cc2)cc1,n,47.3,63.8,73.5,n,65.9
Cc1ccccc1-n1nc2c(c1NC(=O)C(C)(C)C)CS(=O)(=O)C2,n,n,n,n,n,x
CCOP(=O)(O)c1cccc(OCCOCCOc2cccc(P(=O)(O)OCC)c2)c1,n,n,n,n,n,x
O=C(CCc1ccc(S(=O)(=O)N2CCOCC2)cc1)N1CCCC1,n,n,n,n,n,x
O=c1ccc2ccccc2c2ccccc12,x,n,31.1,x,x,n
O=C(Nc1nc(=S)ss1)c1ccc(Cl)cc1Cl,x,n,n,n,x,x
CC1(C)CC(=O)c2c(O)cc(OCC(=O)Nc3ccc(CCO)cc3)cc2O1,n,n,n,n,n,x
CCc1nc2ccc(C(=O)NCCCN3CCCC3=O)cn2c1N(CC)Cc1cccc(Br)c1,x,n,n,x,x,x
COc1ccc(/C=N/Nc2ccccc2)cc1Cn1nc(C)c([N+](=O)[O-])c1C,n,n,51.3,n,n,n
CC(=O)OCCNc1cc(Sc2nc3ccccc3[nH]2)c2nonc2c1[N+](=O)[O-],x,59.4,96.0,103.0,x,104.9
COc1cccc(C(C(=O)NC(C)(C)C)N(C(=O)CCC(=O)Nc2cc(C)on2)C(C)C)c1OC (stereo not given),n,n,46.9,n,n,n
CCCCN1C(=O)CC2CCOC21C (stereo not given),x,n,n,x,x,x
CC(=O)Nc1ccc(S(=O)(=O)N(C)CC(=O)N/N=C/c2ccc(C(=O)O)cc2)cc1,n,n,87.5,n,n,n
O=C(Nc1ccc(F)cc1)C(c1ccccc1)N1CCN(c2cccc(C(F)(F)F)n2)CC1 (stereo not given),x,n,x,x,x,x
Cc1c(CCCl)c(Cl)n2c(nc3ccccc32)c1C#N,x,66.8,44.5,62.9,x,n
Cc1ccc(-c2cc(C(=O)Nc3ccccc3C(N)=O)c3ccccc3n2)o1,n,n,46.6,n,n,n
CCN(CC)CCNC(=O)c1ccc(NC(=O)COc2ccc3c(c2)CCC3)cc1,n,n,n,n,n,x
C=C1CCN([C@@H](Cc2ccccc2)C(=O)NCCC(C)C)S(=O)(=O)c2ccccc21,n,n,41,n,n,42
CCc1cc(-c2cnnn2Cc2ccccc2)ccc1-c1cn(CC(C)C)nn1,x,n,59.6,x,x,n
C[C@@H]1CN([C@H](C)CO)C(=O)c2c(c3ccccc3n2C)-c2ccccc2CO[C@H]1CN(C)C(=O)NC1CCCCC1,x,n,n,x,x,x

# Bioassay records deposited in PubChem by Sanford-Burnham Center for Chemical Genomics.
